Experiments:
tyrosinase [1] = assay: Rate of AA and NADH oxidation by tyrosinase/O2; format: biochemical, Mushroom
[2] = biological target: T1, horseradish peroxidase (HRP) (Armoracia rusticana, UniProt P00433); assay: Rate of AA and NADH oxidation by HRP/H2O2; format: biochemical
T1 sequence (P00433 31-338 limits assumed): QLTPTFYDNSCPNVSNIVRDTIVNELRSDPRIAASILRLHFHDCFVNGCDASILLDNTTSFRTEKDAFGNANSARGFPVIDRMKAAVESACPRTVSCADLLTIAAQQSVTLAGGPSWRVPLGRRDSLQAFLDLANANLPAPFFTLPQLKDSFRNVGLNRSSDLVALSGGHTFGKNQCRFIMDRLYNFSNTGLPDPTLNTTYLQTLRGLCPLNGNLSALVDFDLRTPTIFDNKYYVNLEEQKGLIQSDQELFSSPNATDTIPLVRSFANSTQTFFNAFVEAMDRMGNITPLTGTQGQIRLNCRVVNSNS

tyrosinase [3] = assay: Tyrosinase mediated GSH depletion assay; format: biochemical, Mushroom
B16-F10 melanoma cells = assay: MTT cell viability assay, B16-F10; format: cell-based, murine; settings: CAPE 15 μM, 48 h
Method in brief: (§1)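 24-well plates, 40,000 cells/well (SK-MEL-5 4,000/well) in 400 μL medium with 10% FBS, 24 h adhesion. Media: MEM Alpha for SK-MEL-5, MeWo and C32; DMEM for B16-F0 and B16-F10; McCoy's 5A for Saos-2; Leibovitz's L-15 for SW-620; RPMI for PC-3. Test compound 15 μM for 48 h; MTT 4 h, DMSO solubilisation for 2 h in the dark, A570. Viability relative to each line's untreated control.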

[4] = tested on: amelanotic SK-MEL-24 cells; assay: MTT cell viability assay, SK-MEL-24; format: cell-based, human; settings: CAPE 15 μM, 48 h
SK-MEL-28 melanoma cells = assay: Apoptosis assay; format: cell-based, human; settings: CAPE 15 μM, 48 h
Method in brief: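 SK-MEL-28 cells seeded at 160,000/well in 6-well plates in MEM and left overnight to attach; some wells transfected with tyrosinase shRNA3 or non-specific shRNA for 24 h. Treated with test compound 15 μM (controls 1% DMSO) for 48 h. Cells detached with versene, washed in PBS, pelleted, stained with annexin V-FITC plus PI in binding buffer for 15 min. Flow cytometry on 10,000 events; annexin+ cells (PI− or PI+) counted apoptotic; triplicates.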

B16-F0 melanoma cells = assay: MTT cell viability assay, B16-F0; format: cell-based, murine; settings: CAPE 15 μM, 48 h
Method in brief: as §1

[5] = tested on: osteosarcoma (Saos-2) cells; assay: MTT cell viability assay, Saos-2; format: cell-based, human; settings: CAPE 15 μM, 48 h
Method in brief: as §1

SMILES: O=C(/C=C/c1ccc(O)c(O)c1)OCCc1ccccc1 [CAPE, Caffeic Acid Phenylethyl Ester]
- Rate of NADH oxidation by tyrosinase/O2 (tyrosinase [1]; CAPE 100 μM, tyrosinase 5 U/mL, NADH 200 μM, pH 7.4): 10 nM (AA and NADH depletion)/CAPE (μM)/tyrosinase (U/mL)/min
- Rate of NADH oxidation by tyrosinase/O2 in the presence of GSH (tyrosinase [1]; with GSH 200 μM): 0.08 nM GSH depletion/CAPE (μM)/tyrosinase (U/mL)/min
- Rate of NADH oxidation by HRP/H2O2 ([2]; HRP 2 μM, H2O2 100 μM): 867 μM (AA and NADH depletion)/CAPE (μM)/HRP (μM)/min
- Rate of AA oxidation by HRP/H2O2 in the presence of GSH ([2]; with GSH): 10 μM GSH depletion/CAPE (μM)/HRP (μM)/min
- Rate of NADH oxidation by HRP/H2O2 in the presence of GSH ([2]; with GSH): 5 μM GSH depletion/CAPE (μM)/HRP (μM)/min
- Tyrosinase GSH depletion (2 h) (tyrosinase [3]; 100 μM phenolic agent, 200 μM GSH, tyrosinase/O2, 37 °C, 2 h): 82±6%
- GSH depleted per mole of CAPE, tyrosinase/O2 (tyrosinase [3]; 2 h incubation): 0.8 mole GSH per mole of CAPE
- cell viability (B16-F10 melanoma cells): 60±4%
- cell viability [4]: 81±7%
- apoptotic cell death (SK-MEL-28 melanoma cells): 12.5±0.7%
- increase in apoptotic cell death in comparison to untreated control cells (SK-MEL-28 melanoma cells): 2.5 fold
- cell viability (B16-F0 melanoma cells): 58±6%
- cell viability [5]: 90±6%
